According to ChEMBL document CHEMBL4184319, “Fluorescent-Labeled Selective Adenosine A2B Receptor Antagonist Enables Competition Binding Assay by Flow Cytometry” (J Med Chem, 2018):
pIC50, pKd, pKi: −log10 of the molar value.

Key:
[1] = Selectivity ratio of Ki for adenosine A2A receptor in rat brain striatal membranes to Ki for recombinant human adenosine A2B receptor expressed in CHO cell membranes; type: cell-based
[2] = molecular target: Adenosine receptor A2a (Rattus norvegicus, UniProt P30543); assay: Displacement of [3H]MSX-2 from adenosine A2A receptor in rat brain striatal membranes after 30 mins by liquid scintillation counting method; type: cell membranes, Striatum, Membrane
Chain of Adenosine receptor A2a (Rattus norvegicus, UniProt P30543) (P30543 whole entry): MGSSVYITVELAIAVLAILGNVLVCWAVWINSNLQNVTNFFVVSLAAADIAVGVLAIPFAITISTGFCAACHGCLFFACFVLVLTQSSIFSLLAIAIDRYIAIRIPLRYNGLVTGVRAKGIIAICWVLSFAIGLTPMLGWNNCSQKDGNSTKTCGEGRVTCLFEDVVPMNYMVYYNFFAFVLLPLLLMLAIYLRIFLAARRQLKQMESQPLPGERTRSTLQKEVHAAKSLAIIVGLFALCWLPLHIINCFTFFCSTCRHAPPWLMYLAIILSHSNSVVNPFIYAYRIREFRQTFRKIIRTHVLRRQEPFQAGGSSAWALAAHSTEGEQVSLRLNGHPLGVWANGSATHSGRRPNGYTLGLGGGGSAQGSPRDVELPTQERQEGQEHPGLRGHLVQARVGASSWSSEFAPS
In short: (§1)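 [³H]MSX-2 (1 nM) used with rat striatal or human A2A-HEK membranes, 30 min at rt. Membranes pre-incubated 10-15 min with ADA 0.12 IU/mL. DMSO 2.5 % final. GF/B filtration, then scintillation counting. Curves used 6-7 concentrations over 3 log units. At least three experiments, in duplicate (human) or triplicate (rat).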

[3] = molecular target: T1, Adenosine receptor A2b (Homo sapiens, UniProt P29275); assay: Displacement of [3H]PSB-603 from recombinant human adenosine A2B receptor expressed in CHO cell membranes after 75 mins by liquid scintillation counting method
T1 sequence (P29275 whole entry): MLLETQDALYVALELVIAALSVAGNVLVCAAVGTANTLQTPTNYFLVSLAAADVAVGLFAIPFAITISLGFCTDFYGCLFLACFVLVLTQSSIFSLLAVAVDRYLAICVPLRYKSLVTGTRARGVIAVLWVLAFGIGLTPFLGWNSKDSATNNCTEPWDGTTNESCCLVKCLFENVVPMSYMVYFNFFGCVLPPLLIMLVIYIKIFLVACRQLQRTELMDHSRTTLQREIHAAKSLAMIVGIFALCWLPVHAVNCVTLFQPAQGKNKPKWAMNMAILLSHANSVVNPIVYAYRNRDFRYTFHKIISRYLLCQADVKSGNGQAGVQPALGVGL
In short: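 [³H]PSB-603 (0.3 nM) used with CHO membranes expressing human, mouse or rat A2BAR, 75 min at rt. Membranes pre-incubated 10-15 min with ADA 0.12 IU/mL. Nonspecific binding defined with 10 µM DPCPX. DMSO 2.5 % final. Filtration on GF/B with ice-cold 50 mM Tris-HCl pH 7.4 containing 0.1 % BSA, then scintillation counting. Curves used 6-7 concentrations over 3 log units. At least three experiments.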

[4] = molecular target: T2, Adenosine receptor A1 (Rattus norvegicus, UniProt P25099); assay: Displacement of [3H]CCPA from adenosine A1 receptor in rat brain cortical membranes after 90 mins by liquid scintillation counting method; type: cell membranes
T2 sequence (P25099 whole entry): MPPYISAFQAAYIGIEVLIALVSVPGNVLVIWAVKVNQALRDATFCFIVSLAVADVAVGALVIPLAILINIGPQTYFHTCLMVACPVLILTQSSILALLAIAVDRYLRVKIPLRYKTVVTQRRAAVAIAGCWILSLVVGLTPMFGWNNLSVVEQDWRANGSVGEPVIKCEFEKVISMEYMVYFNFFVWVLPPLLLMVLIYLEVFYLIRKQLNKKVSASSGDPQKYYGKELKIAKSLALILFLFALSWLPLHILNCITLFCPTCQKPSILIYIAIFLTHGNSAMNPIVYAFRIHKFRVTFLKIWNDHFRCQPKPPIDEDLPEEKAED
In short: (§2)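 [³H]CCPA (1 nM) used with rat brain cortical or human A1-CHO membranes, 90 min at rt. Membranes pre-incubated 10-15 min with ADA 0.12 IU/mL. Nonspecific binding defined with 10 µM CADO. Compounds dissolved in DMSO, 2.5 % final. Filtration on GF/B filters with ice-cold Tris-HCl washes, then scintillation counting. Curves used 6-7 concentrations spanning 3 log units. At least three experiments, in duplicate (human) or triplicate (rat).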

[5] = molecular target: T3, Adenosine receptor A3 (Homo sapiens, UniProt P0DMS8); assay: Displacement of [3H]PSB-11 from recombinant human adenosine A3 receptor expressed in CHO cell membranes after 45 mins by liquid scintillation counting method
T3 sequence (P0DMS8 whole entry): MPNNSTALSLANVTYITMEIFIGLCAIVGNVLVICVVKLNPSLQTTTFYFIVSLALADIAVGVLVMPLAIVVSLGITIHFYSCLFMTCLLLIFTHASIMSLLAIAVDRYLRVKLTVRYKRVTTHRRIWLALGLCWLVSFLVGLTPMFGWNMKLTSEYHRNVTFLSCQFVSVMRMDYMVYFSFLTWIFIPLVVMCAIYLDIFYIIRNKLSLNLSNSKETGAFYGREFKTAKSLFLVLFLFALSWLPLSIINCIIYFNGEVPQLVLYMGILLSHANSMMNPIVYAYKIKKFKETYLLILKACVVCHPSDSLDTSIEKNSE
In short: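 Human A3-CHO membranes incubated with [³H]PSB-11 (1 nM) for 45 min at rt, after 10-15 min pre-incubation with ADA 0.12 IU/mL. Nonspecific binding defined with 100 µM R-PIA. DMSO 2.5 % final. GF/B filtration, then scintillation counting. Curves used 6-7 concentrations over 3 log units. At least three experiments in duplicate.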

[6] = molecular target: T1, Adenosine receptor A2b; assay: Displacement of PSB-12105 from recombinant human adenosine A2B receptor expressed in CHO cell membranes preincubated for 30 mins followed by PSB-12105 addition measured after 20 mins by flow cytometric method; type: cell-based
In short: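 Live CHO-hA2B cells were pre-treated with ADA (2 U/mL, 2 h, 37°C), detached with 5 mM EDTA, and resuspended in HBSS with 2 U/mL ADA at 2.5×10^5 cells/well in 96-well format. Antagonists pre-incubated 30 min at 37°C, then fluorescent ligand (100 nM) added for 20 min at 37°C. 3-5 independent experiments in duplicate.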

[7] = molecular target: Adenosine receptor A2a (Homo sapiens, UniProt P29274); assay: Displacement of [3H]MSX-2 from recombinant human adenosine A2A receptor expressed in HEK cell membranes after 30 mins by liquid scintillation counting method
Chain of Adenosine receptor A2a (Homo sapiens, UniProt P29274) (P29274 whole entry): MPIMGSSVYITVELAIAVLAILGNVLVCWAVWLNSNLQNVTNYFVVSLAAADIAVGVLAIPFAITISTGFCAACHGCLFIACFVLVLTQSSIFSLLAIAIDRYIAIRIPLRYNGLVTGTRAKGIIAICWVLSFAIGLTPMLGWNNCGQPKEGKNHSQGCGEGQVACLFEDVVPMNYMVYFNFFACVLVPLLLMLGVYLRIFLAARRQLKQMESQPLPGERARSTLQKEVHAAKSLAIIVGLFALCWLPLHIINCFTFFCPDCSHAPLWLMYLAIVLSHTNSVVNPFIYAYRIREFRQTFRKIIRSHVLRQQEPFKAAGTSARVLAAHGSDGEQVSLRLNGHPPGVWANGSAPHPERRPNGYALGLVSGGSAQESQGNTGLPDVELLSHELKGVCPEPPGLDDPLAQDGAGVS
In short: as §1, with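 “IU/mL. Nonspecific binding defined with 10 µM CGS15943.” for “IU/mL.”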

[8] = molecular target: T4, Adenosine receptor A1 (Homo sapiens, UniProt P30542); assay: Displacement of [3H]CCPA from recombinant human adenosine A1 receptor expressed in CHO cell membranes after 90 mins by liquid scintillation counting method; in short: as §2
T4 sequence (P30542 whole entry): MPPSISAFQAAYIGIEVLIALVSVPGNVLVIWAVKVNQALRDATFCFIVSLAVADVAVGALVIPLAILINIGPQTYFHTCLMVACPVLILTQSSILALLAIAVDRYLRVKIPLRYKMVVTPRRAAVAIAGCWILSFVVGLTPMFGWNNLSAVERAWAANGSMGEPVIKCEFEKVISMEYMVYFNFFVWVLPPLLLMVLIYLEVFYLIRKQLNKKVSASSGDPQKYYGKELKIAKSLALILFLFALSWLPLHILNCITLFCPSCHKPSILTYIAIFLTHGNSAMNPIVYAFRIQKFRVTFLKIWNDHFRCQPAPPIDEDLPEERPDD

[9] = species: Homo sapiens; assay: Selectivity ratio of Ki for recombinant human adenosine A2A receptor expressed in HEK cell membranes to Ki for recombinant human adenosine A2B receptor expressed in CHO cell membranes; type: cell-based
[10] = molecular target: T4, Adenosine receptor A1; assay: Displacement of [3H]DPCPX from recombinant human adenosine A1 receptor expressed in CHO cell membranes after 60 mins by scintillation counting method
[11] = molecular target: T5, Adenosine receptor A1 (Homo sapiens) (UniProt P30542); assay: Antagonist activity at recombinant human adenosine A1 receptor expressed in CHO cell membranes assessed as inhibition of NECA-induced cAMP accumulation; type: functional, cell-based
T5 sequence (whole entry): T4 sequence (P30542 whole entry)

Compound | Ratio Ki [1] | pKi [2] | pKi [3] | pKi [4] | pKi [5] | pIC50 [6] | pKi [7] | pKi [8] | Ratio Ki [9] | pKd [10] | Kb [11]
CCCn1c(=O)[nH]c2nc(-c3ccc(OCC(=O)NCCCCC4=C5C(C)=CC(C)=[N+]5[B-](F)(F)n5c(C)cc(C)c54)cc3)[nH]c2c1=O | 64 | 5.80 | 7.61 | 6.75 | 6.14 | – | – | – | – | – | –
CCCN1C(=O)N=C2N=C(c3ccc(S(=O)(=O)N4CCN(Cc5ccc(Cl)cc5)CC4)cc3)N=C2C1=O | – | – | – | – | – | 8.97 | – | – | – | – | –
CCCn1c(=O)[nH]c2nc(-c3ccc(OCC(=O)NCCCCCC4=C5C(C)=CC(C)=[N+]5[B-](F)(F)n5c(C)cc(C)c54)cc3)[nH]c2c1=O | 81 | 6.32 | 8.23 | 7.11 | 5.34 | – | 7.23 | 6.15 | 9.9 | – | –
CCCn1c(=O)c2[nH]c(-c3ccc(OCC(=O)NCCNC(=O)CCCCCNC(=O)COc4ccc(/C=C/C5=[N+]6C(=Cc7ccc(-c8cccs8)n7[B-]6(F)F)C=C5)cc4)cc3)nc2n(CCC)c1=O | – | – | – | – | – | – | – | – | – | 6.82 | 0.209 µM
CCCn1c(=O)[nH]c2nc(-c3ccc(OCC(=O)NCCCC4=C5C(C)=CC(C)=[N+]5[B-](F)(F)n5c(C)cc(C)c54)cc3)[nH]c2c1=O | > 150 | 5.67 | 7.94 | 6.77 | 6.04 | – | – | – | – | – | –
CCCn1c(=O)[nH]c2nc(-c3ccc(OCC(=O)NCCCCCCCCCCC4=C5C(C)=CC(C)=[N+]5[B-](F)(F)n5c(C)cc(C)c54)cc3)[nH]c2c1=O | > 150 | < 5.00 | 8.11 | 6.64 | ≤ 5.00 | – | 5.80 | < 5.00 | > 150 | – | –
CCCn1c(=O)[nH]c2nc(-c3ccc(OCC(=O)NCCCCc4ccccc4)cc3)[nH]c2c1=O | > 150 | 6.30 | 8.48 | 7.53 | 5.85 | – | – | – | – | – | –
CCCN1C(=O)N=C2N=C(c3ccc(S(=O)(=O)N4CCN(Cc5ccccc5)CC4)cc3)N=C2C1=O | – | – | – | – | – | 7.63 | – | – | – | – | –
